Reference: ChEMBL document CHEMBL1127051, “Vanilloids. 1. Analogs of capsaicin with antinociceptive and antiinflammatory activity” (J Med Chem, 1993)

Key:
Rattus norvegicus [1] = assay: Percentage analgesia by rat hot plate test after oral administration at 300 mg/kg.; format: functional
In short: (§1)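 Rats fasted 18 h, prescreened on a 55 ± 0.5 °C hot plate (latency <12 s, else lowest <30 s) to set the 0 h value. Groups of 8 dosed orally in sesame oil (1 mL/200 g); latency read at 1.5, 3, 5 h (24 h if persisting). %analgesia = [(LT(t) − LT(0))/(60 − LT(0))]×100, taken at the time of maximal latency.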

Mus musculus [2] = assay: Latency time measured by mouse hot plate test after subcutaneous administration at 200 mg/kg; format: functional; design: unit: s
In short: (§2)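 Male CF-1 mice, 8 per group, given test agent sc in 0.2 mL ethanol/Tween-80/saline (10/10/80); dose 0.68 mmol (200 mg/kg for capsaicin). Placed on copper surface held at 55 ± 0.5 °C. Paw-response latency (s) reported as group mean ± SD; pretest latency ~5 s.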

Mus musculus [3] = assay: Percentage inhibition in mouse by using Croton oil-inflamed mouse ear test (topical dosing).; format: functional; design: concentration or dose not given beside the values
In short: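 Male Cox ICR mice (25–35 g), 10 per group. Left ear given 25 μL of 1% compound in ethanol, repeated ~17 h later; 1 h after that, both ears given 25 μL 2% croton oil. After 4 h, 5 mm ear punches weighed. % inhibition = [(C − T1)/C]×100, using left-minus-right weight differences versus vehicle controls.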

Mus musculus [4] = species on record: Mus musculus; assay: Ratio of the number of responders to the number of animals tested; 6/8; format: functional
[5] = Acute toxicity after intraperitoneal dose at 200 mg/kg in mice; format: organism-based; design: dose 200 mg/kg, route intraperitoneal; settings: mouse, in vivo, ip, read-out: Lethality
In short: (§3)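 Single intraperitoneal dose at the listed mg/kg; acute toxicity scored as % lethality = number of deaths / number of animals dosed, 7–10 animals per group.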

[6] = Acute toxicity after intraperitoneal dose at 15 mg/kg in mice; format: organism-based; design: dose 15 mg/kg, route intraperitoneal; settings: mouse, in vivo, ip, read-out: Lethality; in short: as §3
Mus musculus [7] = species on record: Mus musculus; assay: Ratio of the number of responders to the number of animals tested; 2/8; format: functional
[8] = Acute toxicity after intraperitoneal dose at 50 mg/kg in mice; format: organism-based; design: dose 50 mg/kg, route intraperitoneal; settings: mouse, in vivo, ip, read-out: Lethality; in short: as §3
Mus musculus [9] = species on record: Mus musculus; assay: Ratio of the number of responders to the number of animals tested; 4/8; format: functional
[10] = Acute toxicity after intraperitoneal dose at 100 mg/kg in mice; format: organism-based; design: dose 100 mg/kg, route intraperitoneal; settings: mouse, in vivo, ip, read-out: Lethality; in short: as §3
Mus musculus [11] = species on record: Mus musculus; assay: Ratio of the number of responders to the number of animals tested; 7/8; format: functional
Mus musculus [12] = species on record: Mus musculus; assay: Ratio of the number of responders to the number of animals tested; 0/8; format: functional
Mus musculus [13] = species on record: Mus musculus; assay: Ratio of the number of responders to the number of animals tested; 5/8; format: functional
Mus musculus [14] = assay: Latency time measured by mouse hot plate test after subcutaneous administration at 200 mg/kg in experiment 1; format: functional; in short: as §2
[15] = Acute toxicity after intraperitoneal dose at 4 mg/kg in mice; format: organism-based; design: dose 4 mg/kg, route intraperitoneal; settings: mouse, in vivo, ip, read-out: Lethality; in short: as §3
Mus musculus [16] = assay: Latency time measured by mouse hot plate test after subcutaneous administration at 200 mg/kg in experiment 3; format: functional; in short: as §2
Rattus norvegicus [17] = assay: Percentage analgesia by using rat hot plate test after oral administration at 300 mg/kg; format: functional; in short: as §1
Mus musculus [18] = assay: Latency time measured by mouse hot plate test after subcutaneous at 200 mg/kg in experiment 2; format: functional; in short: as §2
Mus musculus [19] = species on record: Mus musculus; assay: Ratio of the number of responders to the number of animals tested; 6/6; format: functional
[20] = Acute toxicity after intraperitoneal dose at 50 mg/kg; format: organism-based; design: dose 50 mg/kg, route intraperitoneal; settings: mouse, in vivo, ip, read-out: Lethality; in short: as §3
Mus musculus [21] = species on record: Mus musculus; assay: Ratio of the number of responders to the number of animals tested; 5/5; format: functional

Structure (SMILES)	Analgesia (Rattus norvegicus [1])	Latency (Mus musculus [2])	Inhibition (Mus musculus [3])	mortality [8]	further results
CCCC/C=C/C/C=C\CCCCCCCCC(=O)NCc1ccc(O)c(OC)c1.CCCCC/C=C/C=C\CCCCCCCCC(=O)NCc1ccc(O)c(OC)c1	34%	>36.6	66.8%	–	Response (Mus musculus [4]): 6; mortality [5]: 0%
CCCCCCCCCCNC(=O)Cc1ccc(O)c(OC)c1	–	5.3	58.1%	–	mortality [6]: 100%
CCCCCCCC#CCCCCCCCCC(=O)NCc1ccc(O)c(OC)c1	15%	>18.6	50.3%	–	Response (Mus musculus [7]): 2; mortality [5]: 70%
COc1cc(CNC(=O)CCCCCc2ccccc2)ccc1O	–	6.2	57.6%	70%	–
CCCC(=O)NCc1ccc(O)c(OC)c1	–	10.8	3.2%	–	Response (Mus musculus [9]): 4; mortality [10]: 40%
CCCCCCCCCNC(=O)Cc1ccc(O)c(OC)c1	–	22.3	80.7%	–	mortality [6]: 86%
CCCCCCCCCC/C=C\CCCCCC(=O)NCc1ccc(O)c(OC)c1	37%	46.1	68.4%	–	mortality [5]: 30%
CCCCCCCCCCCCNC(=O)Cc1ccc(O)c(OC)c1	–	5	55.3%	0%	–
CCCCCCCCCCC(=O)NCc1ccc(O)c(OC)c1	–	47.7	29.6%	80%	Response (Mus musculus [11]): 7
CCCCCCCC/C=C\CCCCCCCCNC(=O)Cc1ccc(O)c(OC)c1	74%	27.9	95.5%	–	Response (Mus musculus [11]): 7; mortality [5]: 50%
CCCCCCCC/C=C\CCCCCCCCCCCCCC(=O)NCc1ccc(O)c(OC)c1	–	6.1	48%	–	Response (Mus musculus [12]): 0
COc1cc(CNC(=O)CCCCCCc2ccccc2)ccc1O	1%	6.8	46.2%	60%	–
CCCCC(=O)NCc1ccc(O)c(OC)c1	–	9.6	24.2%	–	mortality [10]: 60%; Response (Mus musculus [7]): 2
C=CCCCCCCCCNC(=O)Cc1ccc(O)c(OC)c1	29%	32.4	98.9%	–	mortality [10]: 90%; Response (Mus musculus [13]): 5
CCCCCCC/C=C/CCCCCCCCC(=O)NCc1ccc(O)c(OC)c1	37%	7.1	10.9%	–	Response (Mus musculus [12]): 0; mortality [5]: 60%
CCCCCCCCNC(=O)Cc1ccc(O)c(OC)c1	–	–	89.1%	–	Latency (Mus musculus [14]): 58.7; mortality [15]: 50%; Latency (Mus musculus [16]): 32.3; Analgesia (Rattus norvegicus [17]): 7%; Latency (Mus musculus [18]): >60
CCCCCCCCCCCCCCCCCC(=O)NCc1ccc(O)c(OC)c1	3%	5.9	11.3%	0%	Response (Mus musculus [12]): 0
CCCCCCCC(=O)NCc1ccc(O)c(OC)c1	–	>51.3	45.8%	90%	Response (Mus musculus [19]): 6
COc1cc(CC(=O)NC2CCCCCCC2)ccc1O	4%	34.2	34.7%	–	Response (Mus musculus [19]): 6; mortality [5]: 80%
CCCCCCCCCCCC(=O)NCc1ccc(O)c(OC)c1	–	9.9	48.1%	–	Response (Mus musculus [12]): 0; mortality [20]: 100%; mortality [6]: 25%
C#CCCCCCCCCC(=O)NCc1ccc(O)c(OC)c1	15%	17.1	36.4%	90%	–
CCCCCCCCCC(=O)NCc1ccc(O)c(OC)c1	–	>43	71.4%	80%	Response (Mus musculus [21]): 5
CCCCCc1ccc(C(=O)NCc2ccc(O)c(OC)c2)cc1	–	6.9	9.3%	60%	–
CCCCCCCC[C@H]1O[C@H]1CCCCCCCC(=O)NCc1ccc(O)c(OC)c1	5%	13.5	54.5%	–	mortality [5]: 40%
CCCC/C=C/CCCCCCCC(=O)NCc1ccc(O)c(OC)c1	22%	–	–	–	–
